Laboratory results taken from ChEMBL document CHEMBL3227981, “Studies on biologically active nucleosides and nucleotides. 5. Synthesis and antitumor activity of some 2,2'-anhydro-1-(3',5'-di-O-acyl-beta-D-arabinofuranosyl)cytosine salts and 2,2'-anhydro-1-(3'-O-acyl-beta-D-arabinofuranoxyl)cytosine 5'-phosphates” (J Med Chem, 1979).

Columns and labels:
[1] = system: L1210; experiment: Antitumor activity against mouse L1210 cells allografted in BDF1 mouse assessed as increase of host life span at 6.25 mg/kg, ip qd for 5 days; assay type: functional; settings: route intraperitoneal
In short: (§1)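 BDF1 mice were given 1×10^5 L1210 cells ip. Compound was dissolved or suspended in 0.9% NaCl with 0.1% HCO-60 and given ip daily for 5 days, starting 24 h after inoculation. Groups had 6–10 mice. ILS = (T/C − 1) × 100, from mean survival time of treated versus control mice, observed over 60 days.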

[2] = system: L1210; experiment: Antitumor activity against mouse L1210 cells allografted in BDF1 mouse assessed as increase of host life span at 25 mg/kg, ip qd for 5 days; assay type: functional; settings: route intraperitoneal; in short: as §1
[3] = system: L1210; experiment: Antitumor activity against mouse L1210 cells allografted in BDF1 mouse assessed as increase of host life span at 100 mg/kg, ip qd for 5 days; assay type: functional; settings: route intraperitoneal; in short: as §1
[4] = system: L1210; experiment: Antitumor activity against mouse L1210 cells allografted in BDF1 mouse assessed as increase of host life span at 100 mg/kg, po qd for 5 days; assay type: functional
In short: (§2)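 L1210 cells (1×10^5) were implanted ip in BDF1 mice. Oral dosing began 24 h later and ran once daily for 5 days, with compound in 0.9% saline containing 0.1% HCO-60 as solution or suspension. Six to ten mice per group. Percent ILS was (T/C − 1) × 100 on mean survival time, with a 30-day observation period.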

[5] = Toxicity in ip dosed ICR mouse up to 3 weeks; assay type: organism-based; settings: in vivo
In short: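 Maximum tolerated dose was set from a single ip injection into three female ICR mice weighing 20–21 g, followed by 3 weeks of observation.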

[6] = system: L1210; experiment: Antitumor activity against mouse L1210 cells allografted in BDF1 mouse assessed as increase of host life span at 200 mg/kg, po qd for 5 days; assay type: functional; in short: as §2

| Compound | Activity [1] [%] | Activity [2] [%] | Activity [3] [%] | Activity [4] [%] | MTD at 504 h [5] [mg/kg] | Activity [6] [%] |
| --- | --- | --- | --- | --- | --- | --- |
| CCCCCCCCCCCOC(=O)CCC(=O)OC[C@H]1O[C@@H]2[C@H](Oc3nc(=N)ccn32)[C@@H]1OC(=O)CCC(=O)OCCCCCCCCCCC.Cl | 15.4 | 43.6 | 94.6 | 10.8 | 750 |  |
| CCCCSCCCCCCCCCCC(=O)OC[C@H]1O[C@@H]2[C@H](Oc3nc(=N)ccn32)[C@@H]1OC(=O)CCCCCCCCCCSCCCC.Cl | 26.7 | 164 | >624.3 | 4 | 500 | 13.3 |
| CCCC(=O)OCCCCCCCCCCC(=O)OC[C@H]1O[C@@H]2[C@H](Oc3nc(=N)ccn32)[C@@H]1OC(=O)CCCCCCCCCCOC(=O)CCC.Cl | 5.1 | 66.7 | 86.7 | 13.3 | 300 | 33.3 |
| CC(C)(C)c1ccc(C(=O)OC[C@H]2O[C@@H]3[C@H](Oc4nc(=N)ccn43)[C@@H]2OC(=O)c2ccc(C(C)(C)C)cc2)cc1.Cl | 26.7 | 84 | 116.7 | 22.7 | 300 | 26.7 |
| CCCCC(=O)O[C@H]1[C@H]2Oc3nc(=N)ccn3[C@@H]2O[C@@H]1COP(=O)(O)O | 15.8 | 37 | 64.6 | 22.7 | 750 | 45.6 |
| CCCCCCCCCCCCCCCC(=O)OC[C@H]1O[C@@H]2[C@H](Oc3nc(=N)ccn32)[C@@H]1OC(=O)CCCCCCCCCCCCCCC.Cl | 59 | 151.3 | >528.2 | 0 | 750 | 22.5 |
| Cl.N=c1ccn2c(n1)O[C@@H]1[C@H](O)[C@@H](CO)O[C@H]12 |  | 42.3 | 76.9 | 32.5 | 3000 | 69.2 |
